Active and inactive are the calls of the source. The rule behind the calls is not given here.
Experiments:
[1] = Cytotoxicity against mouse 3T3 cells assessed as cell viability incubated for 24 hrs by WST-1 assay (reference value: 57 %); type: cell-based; details: NIH3T3 cells, read-out: Activity
LN-229 [2] = test: Cytotoxicity against human LN229 cells assessed as cell viability at 50 uM incubated for 1 hr followed by neutron irradiation for 3 mins by WST-1 assay; type: functional, cell-based
U-87 MG [3] = test: Cytotoxicity against human U87MG cells assessed as cell viability at 100 uM incubated for 24 hrs by WST-1 assay (reference value: 97 %); type: functional, U-87MG ATCC; details: read-out: Activity
[4] = Drug uptake in human LN229 cells at 50 uM measured upto 4 hrs by ICP-MS analysis; type: ADME, cell-based; details: ln-229, 4 h
Summary of the method: (§1)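 Cellular boron accumulation was measured by ICP-MS as boron concentration (ppm) at time points over the incubation, up to 4 h. Mouse 3T3 cells served as the normal reference for the tumor/normal (T/N) ratio.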

[5] = Aqueous solubility of compound; type: physicochemical; details: buffer
LN-229 [6] = test: Cytotoxicity against human LN229 cells assessed as cell viability at 100 uM incubated for 24 hrs by WST-1 assay (reference value: 91 %); type: functional; details: LN-229, 24 h, read-out: Activity
[7] = Drug uptake in human U87MG cells at 50 uM measured upto 4 hrs by ICP-MS analysis; type: ADME, cell-based; details: u-87mg atcc; summary of the method: as §1
U-87 MG [8] = test: Cytotoxicity against human U87MG cells assessed as cell viability at 50 uM incubated for 1 hr followed by neutron irradiation for 3 mins by WST-1 assay; type: functional, cell-based; details: U-87MG ATCC
[9] = Drug uptake in human U87MG cells at 50 uM incubated for 2 hrs by ICP-MS analysis; type: ADME, cell-based; details: u-87mg atcc
U-87 MG [10] = test: Effect on LAT-1 expression in human U87MG cells at 50 uM incubated for 2 hrs by Western blot analysis; type: functional, cell-based; details: U-87MG ATCC
Summary of the method: (§2)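 Western blot for LAT-1 protein in the three cell lines after 2 h incubation with the derivatives. Primary antibodies: LAT-1 (1:2500) and α-tubulin (1:5000) as loading reference. Qualitative comparison of expression level.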

LN-229 [11] = test: Effect on LAT-1 expression in human LN229 cells at 50 uM incubated for 2 hrs by Western blot analysis; type: functional, cell-based; summary of the method: as §2
NIH3T3 = test: Downregulation of LAT-1 expression in mouse 3T3 cells at 50 uM incubated for 2 hrs by Western blot analysis; type: functional, cell-based; summary of the method: as §2
[12] = Ratio of drug uptake in human LN229 cells to drug uptake in mouse 3T3 cells measured up to 4 hrs; type: ADME, cell-based
[13] = Ratio of drug uptake in human U87MG cells to drug uptake in mouse 3T3 cells measured up to 4 hrs; type: ADME, cell-based
[14] = Ratio of drug uptake in human LN229 cells to drug uptake in mouse 3T3 cells measured at 1 hr; type: ADME, cell-based
[15] = Drug uptake in human LN229 cells at 50 uM incubated for 1 hr by ICP-MS analysis; type: ADME, cell-based; details: ln-229, 1 h

SMILES	viability at 24 h [1] [%]	Activity (LN-229 [2])	viability at 100 µM (U-87 MG [3]) [%]	Drug uptake [4]	solubility [5]	viability at 100 µM (LN-229 [6]) [%]	Drug uptake [7]	Activity (U-87 MG [8])	Drug uptake [9] [ppm]	Activity (U-87 MG [10])	Activity (LN-229 [11])	Activity (NIH3T3)	Ratio [12]	Ratio [13]	Ratio [14]	Drug uptake [15] [ppm]
COC(=O)C(Cc1cn(C(=O)OC(C)(C)C)c2ccc(B3OC(C)(C)C(C)(C)O3)cc12)N(C(C)=O)C(=O)OC(C)(C)C (configuration not stated)	63.6	Active	70.2	Active	Insoluble	70.8	Active	Active	300							
COC(=O)C(Cc1c[nH]c2ccc(B3OC(C)(C)C(C)(C)O3)cc12)NC(C)=O (configuration not stated)	60.2		66.2	Not Active		69.9	Not Active			inactive	inactive	Active				
COC(=O)C(Cc1cn(C(=O)OC(C)(C)C)c2cc(B3OC(C)(C)C(C)(C)O3)ccc12)N(C(=O)OC(C)(C)C)C(=O)OC(C)(C)C (configuration not stated)	63.6	Active	60.1	300 ppm	Insoluble	53.2	300 ppm	Active		inactive	inactive	Active	> 5	> 5		
COC(=O)C(Cc1cn(C(=O)OC(C)(C)C)c2ccc(B3OC(C)(C)C(C)(C)O3)cc12)N(C(=O)OC(C)(C)C)C(=O)OC(C)(C)C (configuration not stated)	60.2	Active	67.4	Active	Insoluble	60.7	Active	Active	300	inactive	inactive	Active	> 5	> 5	> 9.66	450
COC(=O)C(N)Cc1c[nH]c2ccc(B3OC(C)(C)C(C)(C)O3)cc12 (configuration not stated)	53		65.8	Not Active		67.3	Not Active			inactive	inactive	Active				
N[C@@H](Cc1ccc(B(O)O)cc1)C(=O)O	110	Active	67			79.6		Active		inactive	inactive	Active			2.3	< 50
COC(=O)C(Cc1c(B2OC(C)(C)C(C)(C)O2)[nH]c2c(B3OC(C)(C)C(C)(C)O3)cccc12)N=[N+]=[N-] (configuration not stated)	66.6		61.3			57.2										

Source: ChEMBL document CHEMBL4342515, “Boron Accumulation in Brain Tumor Cells through Boc-Protected Tryptophan as a Carrier for Boron Neutron Capture Therapy” (ACS Med Chem Lett, 2020)
